From ChEMBL document CHEMBL1122866, “3-Phenyl-1-indanamines. Potential antidepressant activity and potent inhibition of dopamine, norepinephrine, and serotonin uptake” (J Med Chem, 1985)
pIC50: −log10 of the molar value.

Key:
Assay type in all cases: functional
Mus musculus [1] = species on record: Mus musculus; assay: Compound was tested for antagonistic activity against 5-HTP-induced potentiation in mice
How it was run: (§1)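 Mice dosed intraperitoneally; the result is reported as the ED50 in μmol/kg with a range in parentheses. Test compounds are racemates of >95% isomeric purity by TLC.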

Mus musculus [2] = species on record: Mus musculus; assay: Antagonistic activity against tetrabenazine-induced ptosis in mice; how it was run: as §1
[3] = biological target: Norepinephrine transporter (Rattus norvegicus, UniProt Q9WTR4); assay: Inhibition of noradrenaline uptake in rat synaptosomal fraction
How it was run: (§2)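 Synaptosomal uptake of DA, NE or 5-HT measured. The IC50 is in nM and is the mean of at least two determinations, each using five test concentrations in triplicate.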

[4] = biological target: Sodium-dependent dopamine transporter (Rattus norvegicus, UniProt P23977); assay: Inhibition of dopamine uptake in rat synaptosomal fraction
[5] = biological target: Sodium-dependent serotonin transporter (Rattus norvegicus, UniProt P31652); assay: Inhibition of 5-HT uptake in rat synaptosomal fraction; how it was run: as §2
Mus musculus [6] = species on record: Mus musculus; assay: Antagonistic activity against 5-HTP induced potentiation in mice; how it was run: as §1
Mus musculus [7] = species on record: Mus musculus; assay: Antagonistic activity against tetrabenazine-induced ptosis in mice.; how it was run: as §1

Norepinephrine transporter, sequence (Q9WTR4 whole entry): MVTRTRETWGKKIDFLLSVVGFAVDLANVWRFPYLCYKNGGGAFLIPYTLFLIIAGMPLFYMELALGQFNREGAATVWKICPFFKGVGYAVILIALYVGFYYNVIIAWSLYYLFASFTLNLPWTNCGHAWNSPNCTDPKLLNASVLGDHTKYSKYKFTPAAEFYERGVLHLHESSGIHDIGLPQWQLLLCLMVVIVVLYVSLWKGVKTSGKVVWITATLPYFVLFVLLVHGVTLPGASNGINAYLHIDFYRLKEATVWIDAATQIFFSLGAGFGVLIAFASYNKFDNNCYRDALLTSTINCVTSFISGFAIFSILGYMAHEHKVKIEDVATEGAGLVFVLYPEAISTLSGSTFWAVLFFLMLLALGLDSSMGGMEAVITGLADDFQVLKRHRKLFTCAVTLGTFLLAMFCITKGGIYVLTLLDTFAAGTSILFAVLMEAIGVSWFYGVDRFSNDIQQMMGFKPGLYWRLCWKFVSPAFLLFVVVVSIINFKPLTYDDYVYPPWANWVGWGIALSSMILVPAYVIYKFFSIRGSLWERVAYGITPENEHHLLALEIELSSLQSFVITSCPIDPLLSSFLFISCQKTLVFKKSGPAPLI
Sodium-dependent dopamine transporter, sequence (P23977 whole entry): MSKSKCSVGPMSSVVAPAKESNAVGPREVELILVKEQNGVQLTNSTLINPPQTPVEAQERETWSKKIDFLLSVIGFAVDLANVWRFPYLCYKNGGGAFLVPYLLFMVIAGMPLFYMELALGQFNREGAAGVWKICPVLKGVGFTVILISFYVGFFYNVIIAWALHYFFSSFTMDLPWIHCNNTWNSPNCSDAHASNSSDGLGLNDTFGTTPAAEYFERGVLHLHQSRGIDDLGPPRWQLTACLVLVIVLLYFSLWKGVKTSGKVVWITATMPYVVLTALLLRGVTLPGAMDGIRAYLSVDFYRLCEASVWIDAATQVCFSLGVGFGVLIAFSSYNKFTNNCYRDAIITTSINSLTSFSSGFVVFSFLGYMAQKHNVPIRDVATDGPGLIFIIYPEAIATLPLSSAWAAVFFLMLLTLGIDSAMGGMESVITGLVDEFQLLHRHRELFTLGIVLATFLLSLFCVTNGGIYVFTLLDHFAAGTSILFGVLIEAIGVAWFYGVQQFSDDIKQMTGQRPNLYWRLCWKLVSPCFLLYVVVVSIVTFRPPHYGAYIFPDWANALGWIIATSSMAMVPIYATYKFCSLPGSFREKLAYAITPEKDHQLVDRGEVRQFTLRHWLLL
Sodium-dependent serotonin transporter, sequence (P31652 whole entry): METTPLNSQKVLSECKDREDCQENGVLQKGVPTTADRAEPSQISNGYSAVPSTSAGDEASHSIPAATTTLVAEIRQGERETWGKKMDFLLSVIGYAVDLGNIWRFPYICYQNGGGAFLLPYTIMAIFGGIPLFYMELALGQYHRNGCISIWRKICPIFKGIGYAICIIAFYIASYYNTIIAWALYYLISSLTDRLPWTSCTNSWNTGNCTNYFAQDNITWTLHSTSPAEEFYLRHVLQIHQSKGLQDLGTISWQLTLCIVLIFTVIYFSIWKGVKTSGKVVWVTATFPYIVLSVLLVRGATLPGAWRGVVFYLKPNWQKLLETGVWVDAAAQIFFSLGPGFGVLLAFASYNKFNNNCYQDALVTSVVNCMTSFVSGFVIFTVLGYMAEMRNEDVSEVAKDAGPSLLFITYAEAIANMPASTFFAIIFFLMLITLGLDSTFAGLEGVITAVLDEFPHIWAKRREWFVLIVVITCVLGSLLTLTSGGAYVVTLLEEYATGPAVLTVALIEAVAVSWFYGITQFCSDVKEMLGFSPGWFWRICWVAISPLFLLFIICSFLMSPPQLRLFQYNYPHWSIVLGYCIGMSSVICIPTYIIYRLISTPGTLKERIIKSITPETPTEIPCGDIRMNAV

SMILES | ED50 (Mus musculus [1]) | ED50 (Mus musculus [2]) | pIC50 [3] | pIC50 [4] | pIC50 [5] | ED50 (Mus musculus [6]) | ED50 (Mus musculus [7]; Mus musculus, read-out: ED50) | ED50 (Mus musculus [2]; Mus musculus, read-out: ED50) | ED50 (Mus musculus [1]; Mus musculus, read-out: ED50) | ED50 (Mus musculus [7])
CNC1CC(c2ccc(Cl)c(Cl)c2)c2ccc(OC)cc21 (configuration not stated) | 14 µM/kg | 7 µM/kg | 9.17 | 8.60 | 9.21 | – | – | – | – | –
CNCCCC1(c2ccccc2)SC(C)(C)c2ccccc21 (configuration not stated) | – | – | 9.10 | 5.03 | 6.07 | > 115 µmol/kg | 2.3 µmol/kg | – | – | –
CN(C)C1CC(c2ccc(Cl)c(Cl)c2)c2ccc(O)cc21 (configuration not stated) | – | – | 7.80 | 8.10 | 9.43 | – | – | 22 µmol/kg | – | –
CNC1CC(c2ccc(Cl)c(Cl)c2)c2ccc(OC)cc21.Cl (configuration not stated) | 2.9 µM/kg | – | 7.72 | 7.72 | 9.28 | – | – | 14 µmol/kg | – | –
CNC1CC(c2ccc(C(F)(F)F)cc2)c2ccccc21 (configuration not stated) | – | – | 7.17 | 6.80 | 8.33 | 45 µmol/kg | 58 µmol/kg | – | – | –
OCCNC1CC(c2ccc(Cl)c(Cl)c2)c2ccccc21 (configuration not stated) | – | – | – | – | – | > 111 µmol/kg | > 111 µmol/kg | 75 µmol/kg | 171 µmol/kg | –
CNC1CC(c2ccc(Cl)c(C(F)(F)F)c2)c2ccccc21 (configuration not stated) | – | – | 7.60 | 5.46 | 8.38 | 55 µmol/kg | > 110 µmol/kg | – | – | –
CNC1CC(c2ccccc2)c2ccccc21 (configuration not stated) | – | – | 6.49 | 5.85 | 6.68 | 211 µmol/kg | > 154 µmol/kg | – | – | –
CN1CCN(C2CC(c3ccc(Cl)c(Cl)c3)c3ccccc32)CC1 (single isomer, unassigned; (-)) | – | 26 µM/kg | – | 8.00 | – | – | – | – | – | –
CNC1CC(c2cccc(Cl)c2)c2ccccc21.Cl (stereo in doubt; 39) | – | – | 9.92 | 7.85 | 7.39 | – | – | – | – | 45 µmol/kg
CN(C)C1CC(c2cccc(Cl)c2)c2ccccc21.Cl (stereo in doubt; 40) | – | – | 7.82 | 7.15 | 7.44 | – | – | – | – | 10 µmol/kg
CNC1CC(c2ccc(F)c(F)c2)c2ccccc21.Cl (stereo in doubt; 41) | – | – | 8.80 | 7.68 | 7.31 | – | – | – | – | 58 µmol/kg
CNC1CC(c2ccc(Cl)cc2Cl)c2ccccc21.Cl (stereo in doubt; 48) | – | – | 7.82 | 6.29 | 9.04 | – | – | – | – | 19 µmol/kg
CN(C)C1CC(c2ccc(Cl)cc2Cl)c2ccccc21.Cl (stereo in doubt; 49) | – | – | 7.05 | 5.70 | 9.24 | – | – | – | – | 23 µmol/kg
CNC1CC(c2ccc(Cl)c(Cl)c2)c2ccc(F)cc21.Cl (stereo in doubt; 50) | – | – | 9.15 | 9.92 | 8.64 | – | – | – | – | 33 µmol/kg
CN(C)C1CC(c2ccc(Cl)c(Cl)c2)c2ccc(F)cc21 (stereo in doubt; 51) | – | – | 7.68 | 7.92 | 8.96 | – | > 111 µmol/kg | – | – | –
COc1ccc2c(c1)C(N(C)C)CC2c1ccc(Cl)c(Cl)c1 (stereo in doubt; 53) | 14 µM/kg | 33 µM/kg | 7.80 | 8.00 | 8.80 | – | – | – | – | –
CNC1CC(c2ccc(Cl)c(Cl)c2)c2ccc(O)cc21 (stereo in doubt; 54) | – | 21 µM/kg | 9.09 | 9.28 | 8.60 | – | – | – | – | –
CN(C)C1CC(c2ccc(F)cc2)c2ccc(C(F)(F)F)cc21 (stereo in doubt; 57) | – | – | 7.07 | 6.62 | 7.37 | – | 116 µmol/kg | – | – | –

SMILES | ED50 (Mus musculus [1]) | ED50 (Mus musculus [2]) | pIC50 [3] | pIC50 [4] | pIC50 [5] | ED50 (Mus musculus [6]) | ED50 (Mus musculus [7]; Mus musculus, read-out: ED50) | ED50 (Mus musculus [2]; Mus musculus, read-out: ED50) | ED50 (Mus musculus [1]; Mus musculus, read-out: ED50) | ED50 (Mus musculus [7])
CN(C)C1CC(c2ccc(Cl)cc2)c2ccccc21 (stereo in doubt; 63) | – | – | 8.36 | 6.72 | 9.47 | – | 43 µmol/kg | – | – | –
CNC1CC(c2ccc(Br)cc2)c2ccccc21.Cl (stereo in doubt; 64) | – | – | 8.06 | 7.17 | 9.80 | – | – | – | – | 29 µmol/kg
CN(C)C1CC(c2ccc(Br)cc2)c2ccccc21 (stereo in doubt; 65) | – | – | 8.37 | 7.08 | 9.85 | – | – | – | – | 2.3 µmol/kg
CNC1CC(c2cccc(Cl)c2)c2ccccc21.Cl (stereo in doubt; 66) | – | – | 7.72 | 6.66 | 8.17 | – | – | – | – | 119 µmol/kg
CN(C)C1CC(c2cccc(Cl)c2)c2ccccc21.Cl (stereo in doubt; 67) | – | – | 9.11 | 7.27 | 8.59 | – | – | – | – | 85 µmol/kg
CNC1CC(c2ccc(F)c(F)c2)c2ccccc21.Cl (stereo in doubt; 68) | – | – | 7.48 | 6.82 | 8.34 | – | – | – | – | 23 µmol/kg
CNC1CC(c2ccc(Cl)cc2Cl)c2ccccc21.Cl (stereo in doubt; 74) | – | – | 8.21 | 7.00 | 7.68 | – | – | – | – | 98 µmol/kg
CNC1CC(c2ccc(Cl)c(Cl)c2)c2ccc(F)cc21.Cl (stereo in doubt; 76) | – | – | 7.85 | 8.30 | 9.12 | – | – | – | – | 15 µmol/kg
COc1ccc2c(c1)C(N(C)C)CC2c1ccc(Cl)c(Cl)c1 (stereo in doubt; 79) | – | – | 8.52 | 7.82 | 8.70 | – | – | 34 µmol/kg | 7.4 µmol/kg | –
CNC1CC(c2ccc(Cl)c(Cl)c2)c2ccc(O)cc21 (stereo in doubt; 80) | – | – | 8.20 | 8.39 | 9.96 | – | – | 15 µmol/kg | 59 µmol/kg | –
CCN(CC)C1CC(c2ccc(Cl)c(Cl)c2)c2ccccc21.Cl (stereo in doubt; 85) | – | – | 9.25 | 8.68 | 8.55 | – | – | – | – | 52 µmol/kg
CCCNC1CC(c2ccc(Cl)c(Cl)c2)c2ccccc21.Cl (stereo in doubt; 87) | – | – | 9.18 | 8.18 | 6.82 | – | – | – | – | 68 µmol/kg
CCCN(CCC)C1CC(c2ccc(Cl)c(Cl)c2)c2ccccc21.Cl (stereo in doubt; 89) | – | – | 7.14 | 6.82 | 6.14 | – | – | – | – | 25 µmol/kg
Clc1ccc(C2CC(N3CCCCC3)c3ccccc32)cc1Cl (stereo in doubt; 100) | – | – | 7.10 | 7.10 | 6.38 | – | > 104 µmol/kg | – | – | –
CN1CCN(C2CC(c3ccc(Cl)c(Cl)c3)c3ccccc32)CC1 (stereo in doubt; 101) | – | 48 µM/kg | – | 7.96 | – | – | – | – | 97 µmol/kg | –
CN1CCN(C2CC(c3ccc(Cl)c(Cl)c3)c3ccccc32)CC1 (stereo in doubt; 102) | – | 100 µM/kg | – | 8.36 | – | – | – | – | – | –
CN1CCN(C2CC(c3ccc(Cl)c(Cl)c3)c3ccccc32)CC1 (stereo in doubt; (-)-102) | – | 69 µM/kg | – | 8.64 | – | – | – | – | – | –
CN(C)CCCC1(c2ccc(F)cc2)OCc2cc(C#N)ccc21 (configuration not stated) [CITALOPRAM] | – | – | – | – | – | – | – | 51 µmol/kg | – | –
CNCCCC1(c2ccccc2)OC(C)(C)c2ccccc21 (configuration not stated) [TALOPRAM] | – | – | 8.54 | 4.36 | 5.85 | – | – | 1.2 µmol/kg | 44 µmol/kg | –
